Our source for the zone of inhibition and MIC values is ChEMBL document CHEMBL1275312, “Synthesis of new pyrrolo[2,3-d]pyrimidine derivatives as antibacterial and antifungal agents” (2010).

Type in all cases: functional
Assay [1] deals with Escherichia coli. Briefly: Antimicrobial activity against Escherichia coli NCTC 10416 at 5 mg/ml after 24 hrs by agar well diffusion assay. The settings on record: NCTC 10416, 24 h, read-out: IZ. In short, it runs like this: (§1)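 Agar well diffusion against S. aureus NCTC-7447 and E. coli NCTC-10416 (maintained on Mueller-Hinton agar, 24 h, 37 ± 1 °C) and C. albicans ATCC-10145 (Sabouraud dextrose agar, 48 h, 28 ± 1 °C). Inocula: colonies suspended in 5 mL sterile saline. Wells pre-incubated 1 h in refrigerator, then incubated 24 h at 37 °C (bacteria) or 48 h at 28 °C (fungi). Inhibition zone diameter measured. DMSO blank.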
On the technique in general: Agar diffusion results depend on both activity and mobility in agar.

The subject of assay [2] is Staphylococcus aureus. Put plainly: Antimicrobial activity against Staphylococcus aureus NCTC 7447 at 5 mg/ml after 24 hrs by agar well diffusion assay. The settings on record: NCTC 7447, 24 h, read-out: IZ. In short, it runs like this:
as §1

Assay [3] relates to Candida albicans. Briefly: Antimicrobial activity against Candida albicans ATCC 10145 at 5 mg/ml after 48 hrs by agar well diffusion assay. The settings on record: ATCC 10145, 48 h, read-out: IZ. An outline of the steps:
as §1

Assay [4] concerns Escherichia coli. Briefly: Antimicrobial activity against Escherichia coli NCTC 10416 by twofold serial dilution method. In short, it runs like this:
(§2)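 MIC by two-fold serial dilution, limited to compounds giving inhibition zones of at least 18 mm in the well diffusion screen. Strains: S. aureus NCTC-7447 and E. coli NCTC-10416 on Mueller-Hinton agar at 37 ± 1 °C; C. albicans ATCC-10145 on Sabouraud dextrose agar at 28 ± 1 °C. Inocula were colony suspensions in sterile saline. MIC taken as the lowest concentration (highest dilution) inhibiting growth.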

In assay [5] the test system is Staphylococcus aureus. Briefly: Antimicrobial activity against Staphylococcus aureus NCTC 7447 by twofold serial dilution method. In short, it runs like this: as §2

In brackets after ≈: the same amount, converted by molar mass.

As to `Cc1nc(N)c2cc(-c3ccccc3)n(-c3ccccc3)c2n1`, the zone of inhibition at 5000 µg/mL came out at 18 mm in assay [1], 20 mm in assay [2] and 21 mm in assay [3]. Further, the minimal inhibitory concentration (MIC) (usually the least concentration at which growth counts as inhibited) in assay [4] worked out at 2500 µg/mL (≈ 8.32 mM); in assay [5], 1250 µg/mL (≈ 4.16 mM).
